From ChEMBL document CHEMBL1128303, “Novel non-nucleoside inhibitors of HIV-1 reverse transcriptase. 3. Dipyrido[2,3-b:2',3'-e]diazepinones” (J Med Chem, 1995)
pIC50: −log10 of the molar value.

Each molecule was assayed against Human immunodeficiency virus type 1 reverse transcriptase (Human immunodeficiency virus 1) (UniProt Q72547) (assay: In vitro for inhibition of HIV-1 reverse transcriptase at 1 uM).
Method in brief: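 Compounds were first screened as percent enzyme inhibition at a single 1 μM concentration. IC50 was not determined for compounds giving under 35% inhibition at 1 μM.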

inhibition	Structure (SMILES)
< 35%	CCN1c2cccnc2N(C)C(=O)c2cc(Br)cnc21
< 35%	CCN1c2ncccc2C(=O)N(C)c2nccc(C)c21
< 35%	CCN1c2cccnc2N(C)C(=O)c2ccc(C)nc21
< 35%	CCN1c2cc(-c3cccc(N)c3)cnc2N(C)C(=O)c2cccnc21
< 35%	CCN1c2ccc([N+](=O)[O-])nc2N(C)C(=O)c2cccnc21
< 35%	CCN1c2ncccc2C(=O)N(C)c2cc([N+](=O)[O-])cnc21
< 35%	CCN1c2cc(Br)c(Br)nc2N(C)C(=O)c2cccnc21

What follows are molecules tested against Human immunodeficiency virus type 1 reverse transcriptase (Human immunodeficiency virus 1, UniProt Q72547) (assay: In vitro for inhibition of HIV-1 reverse transcriptase.).

pIC50	Structure (SMILES)
5.75	CCN1c2ccc(C)nc2N(C)C(=O)c2cccnc21
6.54	CN1C(=O)c2cccnc2N(C2CC2)c2ncc(Cl)cc21
5.89	CCN1c2cccnc2N(C)C(=O)c2cccnc21
7.05	CN1C(=O)c2cccnc2N(C2CC2)c2nc(Cl)ccc21
6.12	CN1C(=O)c2cccnc2N(C2CC2)c2cc(Cl)cnc21
6.00	CCN1c2nc(C)ccc2C(=O)N(C)c2cccnc21
6.89	CCN1c2ncc(N)cc2C(=O)N(C)c2cccnc21
7.15	CCN1c2ncccc2C(=O)N(C)c2ccc(-c3cccc(N)c3)nc21
6.72	CCN1c2cc(C)c(C)nc2N(C)C(=O)c2cccnc21
6.82	CCN1c2cc(C)c(C)nc2N(C)C(=O)c2cc(N)cnc21
5.89	CCN1c2ncc(Br)cc2C(=O)N(C)c2cccnc21
6.55	CCN1c2cccnc2N(C)C(=O)c2cc(N)cnc21
6.26	CCN1c2cc(Br)cnc2N(C)C(=O)c2cccnc21
6.00	CN1C(=O)c2cccnc2N(C2CC2)c2ccc(Cl)nc21
